From PubChem BioAssay
In the library only some 4.1% were active in any assay of this set; here they are far more common.
KCC2 mod = KCC2 cotransporter modulators, thallium flux, primary screen, cell-based, HEK293 KCC2, FluoZin-2 fluorescence, MLSMR | KCC2 cells, thallium flux FluoZin-2 fluorescence | AID 1456, 2008 | Solute carrier family 12 member 5 (Homo sapiens), Q9H2X9 | B-score of Tl+ flux slope (higher = more flux/activation; lower = inhibition) at 10 µM | 190,000 tested, 2.2% active;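 active means thallium flux slope and its plate-corrected score both differing from the plate sample mean at a set confidence after two filtering rounds, in either direction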;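 further: slope of fluorescence scaled to starting intensity during 10 to 20 s after thallium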
KCNQ1 inh = inhibitors of human KCNQ1 channel, primary screen, cell-based, thallium flux, high-throughput; Potassium voltage-gated channel subfamily KQT member 1 (Homo sapiens), P51787; B-score at 10 µM; AID 2642, 2010; CHO-K1 KCNQ1, FluxOR thallium flux fluorescence; stronger effect = higher value; 310,000 tested, 1.3% active;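 active means compounds whose thallium flux B-score, printed positive for inhibition, exceeds three library SD while starting fluorescence stays within three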;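 further: channel opened by potassium depolarization with thallium stimulus after 20 min compound exposure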
hERG protect = hERG rescue from dofetilide block, primary screen, cell-based, CHO-hERG, FluxOR thallium flux, dofetilide IC70 | dofetilide IC70 present | activation (rescue from dofetilide block), less the hit threshold, % at 10 µM | Voltage-gated inwardly rectifying potassium channel KCNH2 (Homo sapiens), Q12809 | 310,000 tested, 0.51% active;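 active means activation above the mean of controls blocked by dofetilide plus 5 SD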;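 further: thallium influx through hERG after potassium depolarization seen as dye fluorescence rise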
KCNK3 block = human KCNK3 channel inhibitors, primary screen, CHO cells, FluxOR thallium flux, B-score; FluxOR fluorescence; stronger effect = lower value; B-score at 10 µM; 340,000 tested, 0.84% active; AID 602410, 2012;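 active means B-score under library mean minus 4 SD, starting fluorescence ratio at most library mean plus 5 SD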;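 further: more negative B-score means stronger inhibition of thallium flux through KCNK3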
KCNQ1 pot = potentiators or activators of KCNQ1 channel, primary screen, cell-based, thallium flux, high-throughput; Potassium voltage-gated channel subfamily KQT member 1 (Homo sapiens), P51787; CHO-K1 KCNQ1, thallium flux FluxOR fluorescence; stronger effect = higher value; B-score at 10 µM; 310,000 tested, 0.35% active;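 active means fluorescence ratio B-score, a plate-corrected score, at least three library SD, with initial intensity B-score within 5 SD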
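System: Stable KCNQ1 CHO-K1 line | Incubation: 90 min dye loading and 20 min compound exposure, both at room temperature | Measure: Ratio B score | Medium: Assay buffer for compound exposure, DMSO matched across wells | Compound dosing: Single-concentration screen | Probe or stimulus: K+/Tl+ depolarizing stimulus | Measured by: Kinetic FluxOR fluorescence, 10 s baseline plus 110 s post-stimulus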
KCNK9 block = KCNK9 potassium channel inhibitors, primary screen, HEK293 cells, thallium flux; FluxOR thallium flux fluorescence; stronger effect = lower value; B-score at 10 µM; 310,000 tested, 1.2% active; Potassium channel subfamily K member 9 (Homo sapiens), Q9NPC2;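 active means ratio B-score over 3 SD below the library mean, with starting fluorescence within 5 SD of its mean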;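 further: negative B-score means less thallium flux so channel inhibition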
* marks the source's active call; other numbers are inactive results.

Results for COc1ccc(OCC(=O)NNC(=O)C(=O)Nc2ccc(C)cc2)cc1 ?
KCC2 mod: 21.9*; KCNQ1 inh: inactive; hERG protect: 3.4; KCNK3 block: inactive; KCNQ1 pot: inactive; KCNK9 block: inactive

Results for COc1ccc(C(=O)NCCOc2ccccc2)cc1S(=O)(=O)N1CCOCC1 ?
KCNK3 block: inactive

How did CCn1c(SCC(N)=O)nc2c(c1=O)C1(CCCC1)Cc1ccccc1-2 do in these assays?
KCC2 mod: 3.61*; KCNQ1 inh: inactive; hERG protect: -4.4; KCNK3 block: inactive; KCNQ1 pot: inactive; KCNK9 block: -6.7*

What do the screens show for `COc1ccc(/C=C(/C(=O)Nc2ccccc2C(=O)NC(C)C)c2ccccc2)cc1`?
KCC2 mod: -0.375; KCNQ1 inh: 6*; hERG protect: -13.3; KCNK3 block: inactive; KCNQ1 pot: inactive; KCNK9 block: inactive

How did CCCC/C(O)=C1\C(=O)CCCC1=NCCc1c(C)[nH]c2ccc(OC)cc12 do in these assays?
KCC2 mod: -0.909; KCNQ1 inh: inactive; hERG protect: -5.6; KCNK3 block: inactive; KCNQ1 pot: inactive; KCNK9 block: inactive

Results for COC(=O)c1cc2ccsc2n1Cc1nc(-c2cccc(Cl)c2)oc1C ?
KCC2 mod: -0.168; KCNQ1 inh: inactive; hERG protect: -1.4; KCNK3 block: inactive; KCNQ1 pot: inactive; KCNK9 block: -7.33*

Results for CN(C(=S)NC(=O)c1ccc(F)cc1)C1CCCCC1 ?
KCNQ1 inh: inactive; hERG protect: 2.7; KCNK3 block: inactive; KCNQ1 pot: 8*; KCNK9 block: inactive

How did CCCCCn1c(NC(=O)c2ccco2)c(S(=O)(=O)c2ccc(C)cc2)c2nc3ccccc3nc21 do in these assays?
KCC2 mod: -0.589; KCNQ1 inh: 10*; hERG protect: -4.1; KCNK3 block: inactive; KCNQ1 pot: inactive; KCNK9 block: inactive

Results for COc1ccc(CCNC2CC(=O)N(CCc3ccccc3)C2=O)cc1 (stereo not given) ?
KCC2 mod: 0.751; KCNQ1 inh: inactive; hERG protect: 7.1*; KCNK3 block: inactive; KCNQ1 pot: inactive; KCNK9 block: inactive

What do the screens show for `CCCCCCn1c(N2CCN(c3cccc(Cl)c3)CC2)nc2c1c(=O)[nH]c(=O)n2C`?
KCC2 mod: -0.783; KCNQ1 inh: inactive; hERG protect: -3.3; KCNK3 block: inactive; KCNQ1 pot: inactive; KCNK9 block: -7.61*

Results for COC(=O)c1ccc(CSC2=NC[C@@H]3[C@@H]4C(=O)N(Cc5ccccc5)C(=O)[C@@H]4[C@](C)(C(=O)OC)N23)cc1 ?
KCNK3 block: inactive

What do the screens show for `COc1ccccc1NC(=O)CSc1nnc(CNC(=O)c2ccco2)n1C`?
KCNQ1 inh: inactive; hERG protect: -4.3; KCNK3 block: inactive; KCNQ1 pot: inactive; KCNK9 block: inactive

How did O=CC1=C(c2ccccc2)Oc2ccccc2O1 do in these assays?
KCNQ1 inh: 6*; hERG protect: -8.9; KCNK3 block: inactive; KCNQ1 pot: inactive; KCNK9 block: inactive

How did COc1ccc(OC)c(CN2CCCCCC2)c1 do in these assays?
KCNQ1 inh: inactive; hERG protect: -7.4; KCNK3 block: inactive; KCNQ1 pot: inactive; KCNK9 block: inactive

Results for CN(C(=S)NC(=O)c1ccccc1)C1CCCCC1 ?
KCNQ1 inh: inactive; hERG protect: 15.1*; KCNK3 block: inactive; KCNQ1 pot: 11*; KCNK9 block: inactive

Results for CCN(CC)S(=O)(=O)c1ccc(C(=O)Nc2cc(S(=O)(=O)N3CCOCC3)ccc2N2CCN(C)CC2)cc1 ?
KCNK3 block: inactive

What do the screens show for `N#C/C(=N\Nc1cccc([N+](=O)[O-])c1)C(=O)c1ccc(Br)cc1`?
KCC2 mod: -6.8*; KCNQ1 inh: 8*; hERG protect: -23.9; KCNK3 block: inactive; KCNQ1 pot: inactive; KCNK9 block: inactive

What do the screens show for `CCOC(=O)Nc1ccc([N+](=O)[O-])cc1OC`?
KCNQ1 inh: inactive; hERG protect: -3.5; KCNK3 block: inactive; KCNQ1 pot: inactive; KCNK9 block: inactive

How did CCCCOCCCN1CC(=O)N2[C@@H](Cc3c([nH]c4ccccc34)C2(C)C)C1=O do in these assays?
KCNQ1 inh: inactive; hERG protect: -3.2; KCNK3 block: inactive; KCNQ1 pot: inactive; KCNK9 block: inactive

What do the screens show for `Cc1cccc(N2CCN(C(=O)c3ccncc3)CC2C)c1` (stereo not given)?
KCC2 mod: -0.257; KCNQ1 inh: inactive; hERG protect: 6.1*; KCNK3 block: inactive; KCNQ1 pot: inactive; KCNK9 block: inactive

How did Cc1ccc(C)c2sc(NC(=O)c3ccc(N4CCCCC4)c([N+](=O)[O-])c3)nc12 do in these assays?
KCC2 mod: 0.19; KCNQ1 inh: inactive; hERG protect: -1.9; KCNK3 block: inactive; KCNQ1 pot: inactive; KCNK9 block: -7.82*

Results for OCC1(CCOc2ccccc2)CCN(C2Cc3ccccc3C2)CC1 ?
KCC2 mod: 0.255; KCNQ1 inh: inactive; hERG protect: -10.0; KCNK3 block: inactive; KCNQ1 pot: inactive; KCNK9 block: inactive

What do the screens show for `CC(/C=N/n1c(-c2ccc(Cl)cc2)n[nH]c1=S)=C\c1ccco1`?
KCC2 mod: 12.9*; KCNQ1 inh: inactive; hERG protect: 2.5; KCNK3 block: inactive; KCNQ1 pot: 9*; KCNK9 block: inactive

How did CCOC(=O)c1c(-c2ccccc2)csc1NC(=O)C(C)NCc1ccco1 (stereo not given) do in these assays?
KCC2 mod: -1.26; KCNQ1 inh: 7*; hERG protect: -12.9; KCNK3 block: inactive; KCNQ1 pot: inactive; KCNK9 block: inactive

What do the screens show for `Cc1c(N=Cc2cc(Br)cc(Br)c2O)cccc1C(=O)O`?
KCC2 mod: -0.9; KCNQ1 inh: inactive; hERG protect: -24.7; KCNK3 block: inactive; KCNQ1 pot: 10*; KCNK9 block: inactive

How did CCc1ccc(C(=O)NNC(=O)c2cccc(S(=O)(=O)N3CCN(C)CC3)c2)cc1 do in these assays?
KCNK3 block: inactive

How did COc1ccc(-n2cc(-c3ccccc3)c3c(NN4CCOCC4)ncnc32)cc1 do in these assays?
KCC2 mod: -0.203; KCNQ1 inh: 9*; hERG protect: -25.3; KCNK3 block: inactive; KCNQ1 pot: inactive; KCNK9 block: inactive

What do the screens show for `Cc1ccc(/C=C2/SC(=S)N(CCCC(=O)Nc3cc([N+](=O)[O-])ccc3O)C2=O)cc1`?
KCNQ1 inh: 7*; hERG protect: -6.2; KCNK3 block: inactive; KCNQ1 pot: inactive; KCNK9 block: inactive

What do the screens show for `COc1ccc(-c2nc(-c3ccccc3)c(-c3cc([N+](=O)[O-])ccc3C)[nH]2)cc1O`?
KCC2 mod: -0.467; KCNQ1 inh: 7*; hERG protect: -4.9; KCNK3 block: inactive; KCNQ1 pot: inactive; KCNK9 block: -10.3*

How did CCCCn1c(N)c(N(CC)C(=O)CN2C(=O)NC(C)(c3ccccc3)C2=O)c(=O)[nH]c1=O (stereo not given) do in these assays?
KCNQ1 inh: inactive; hERG protect: -8.1; KCNK3 block: inactive; KCNQ1 pot: inactive; KCNK9 block: inactive
